One series deals with CCRF-CEM. Nature of the series: Antiproliferative activity against human CEM cells after 72 hrs by MTT assay. It counts as functional, cell-based. An outline of the steps: (§1)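 Cancer lines kept in RPMI-1640 with 10% foetal bovine serum, 2 mM glutamine, penicillin/streptomycin, 37 °C, 5% CO₂. Seeded at 0.7 × 10⁵ cells/well (adherent) or 0.3 × 10⁶ cells/mL (suspension). After 24 h, compounds in DMSO added at 0.048–25 µg/mL for 72 h. Medium then replaced with 0.5 mg/mL MTT for 3 h. Formazan dissolved in DMSO, absorbance read at 595 nm.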
For orientation: Tetrazolium assays rely on reduction of a dye to a coloured formazan, in cell work by metabolically active cells.

Another series deals with COLO 205. Nature of the series: Antiproliferative activity against human COLO205 cells after 72 hrs by MTT assay. It counts as functional, cell-based. To be noted: COLO 205, 72 h. The method, boiled down:
as §1

In a further series the test system is OVCAR-8. Nature of the series: Antiproliferative activity against human OVCAR8 cells after 72 hrs by MTT assay. It counts as functional, cell-based. The note with it: OVCAR-8, 72 h. The method, boiled down: as §1
Series [1] relates to PC-3. Nature of the series: Antiproliferative activity against human PC3 cells after 72 hrs by MTT assay. It is filed as functional, cell-based. The note with it: PC-3, 72 h. An outline of the steps: as §1
The subject of a further series is K562. In words: Antiproliferative activity against human K562 cells after 72 hrs by MTT assay. It counts as functional, cell-based. The note with it: K562, 72 h. An outline of the steps:
as §1

Another series concerns HCT-8. Nature of the series: Antiproliferative activity against human HCT8 cells after 72 hrs by MTT assay. It counts as functional, cell-based. To be noted: HCT-8, 72 h. The method, boiled down: as §1
In a further series the test system is HL-60. In words: Antiproliferative activity against human HL60 cells after 72 hrs by MTT assay. It is filed as functional, cell-based. The note with it: HL-60, 72 h. The method, boiled down: as §1
Another series deals with UACC-62. Nature of the series: Antiproliferative activity against human UACC62 cells after 72 hrs by MTT assay. It counts as functional, cell-based. To be noted: UACC-62, 72 h. The method, boiled down:
as §1

Series [2] concerns Nucleic Acid. In words: Binding affinity to calf thymus dsDNA in biosensor assessed as oxidation of exposed bases at 10^-4 M by differential pulse voltametry. The note with it: Bos taurus. It counts as nucleic-acid assay. The method, boiled down:
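Glassy carbon electrode polished with alumina, then pretreated by five cyclic scans 0 to +1.4 V in acetate buffer pH 4.5. Electrode coated with a dsDNA gel layer, then 20 µL of 10⁻⁴ M ethanolic compound added with drying. DPV in acetate buffer from 0 to 1.4 V: pulse amplitude 50 mV, pulse width 70 ms, step 2 mV, scan rate 5 mV/s, 25 °C. An untreated dsDNA electrode served as blank.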

Series [3] relates to V79. Nature of the series: Cytotoxicity against chinese hamster V79 cells after 72 hrs by MTT assay. It counts as cell-based. To be noted: Cricetulus griseus, V79, 72 h. An outline of the steps: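 V79 Chinese hamster lung fibroblasts grown in MEM with Earle's salts, 10% foetal bovine serum, 2 mM glutamine, penicillin/streptomycin, 37 °C, 5% CO₂. Seeded at 0.7 × 10⁵ cells/well. Compounds in DMSO added at 0.048–25 µg/mL after 24 h and left 72 h. MTT 0.5 mg/mL for 3 h, formazan in DMSO read at 595 nm. IC50 by nonlinear regression, two experiments in duplicate.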

Another series relates to HCT-15. In words: Antiproliferative activity against human HCT15 cells after 72 hrs by MTT assay. It counts as functional, cell-based. To be noted: HCT-15, 72 h. The method, boiled down:
as §1

In series [4] the test system is Nucleic Acid. In words: Binding affinity to calf thymus ssDNA in solution assessed as oxidation of exposed bases at 10^-4 M by differential pulse voltametry. It counts as nucleic-acid assay. To be noted: Bos taurus. An outline of the steps: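 ssDNA made by dissolving dsDNA (3.0 mg/mL) in 1 M HCl with heating for 1 h. Compound was incorporated into a carbon paste electrode; blank paste contained ethanol only. DPV at pH 4.5 in ssDNA solution (1.0 × 10⁻⁴ M): equilibration 5 s, step 2 mV, pulse amplitude 50 mV, scan rate 5 mV/s.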

In another series the test system is PBMC. In words: Cytotoxicity against human PBMC after 72 hrs by alamar blue assay. It is filed as cell-based. An outline of the steps: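 PBMC isolated from heparinised blood of healthy non-smoking donors by Ficoll-Hypaque density gradient. Cultured in RPMI-1640 with 20% FBS, glutamine, antibiotics and 2% phytohaemagglutinin at 37 °C, 5% CO₂. Plated at 3 × 10⁵ cells/mL; compounds in DMSO added at 0.048–25 µg/mL after 24 h, 72 h exposure. Alamar blue (resazurin) added 24 h before the end; absorbance read at 570 and 595 nm. IC50 by nonlinear regression.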
In general terms: Resazurin is reduced to fluorescent resorufin, in cell work by metabolically active cells.

The next series relates to MDA-MB-435. In words: Antiproliferative activity against human MDA-MB-435 cells after 72 hrs by MTT assay. It counts as functional, cell-based. The note with it: MDA-MB-435, 72 h. The method, boiled down: as §1
Series [5] is described as follows: Haemolysis in mouse erythrocytes at 200 ug/mL after 30 mins by spectrophotometry. It is filed as ADME, cell-based. The note with it: erythrocyte, 0.5 h. An outline of the steps: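 Mouse erythrocytes used as a 2% suspension in 0.85% NaCl with 10 mM CaCl₂. Compounds tested across 1.5–200 µg/mL with 1% Triton X-100 as positive control. Incubated 30 min at room temperature, then centrifuged. Released haemoglobin in the supernatant measured at 540 nm.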

The subject of a further series is SF-295. In words: Antiproliferative activity against human SF295 cells after 72 hrs by MTT assay. The note with it: SF-295, 72 h. It counts as functional, cell-based. The method, boiled down:
as §1

Series [6] deals with V79. In words: Selectivity ratio of IC50 for chinese hamster V79 cells to IC50 for human SF295 cells.
A further series deals with SW-620. In words: Antiproliferative activity against human SW620 cells after 72 hrs by MTT assay. To be noted: SW-620, 72 h. It counts as functional, cell-based. The method, boiled down: as §1
Series [7] concerns PC-3. Nature of the series: Cytotoxicity against human PC3 cells after 24 hrs by MTT assay. It counts as functional, cell-based. The note with it: PC-3, 24 h.
The test system of the next series is LNCaP. In words: Cytotoxicity against human LNCAP cells after 24 hrs by MTT assay. It counts as functional, cell-based.
For the next series, the system named is MDA-MB-231. In words: Antiproliferative activity against human MDA-MB-231 cells after 72 hrs by MTT assay. It is filed as functional, cell-based. To be noted: MDA-MB-231, 72 h. An outline of the steps: as §1
A further series has as its system Hs-578T. In words: Antiproliferative activity against human Hs578T cells after 72 hrs by MTT assay. It counts as functional, cell-based. The method, boiled down: as §1
In another series the test system is DU-145. In words: Antiproliferative activity against human DU145 cells after 72 hrs by MTT assay. It is filed as functional, cell-based. To be noted: DU-145, 72 h. The method, boiled down: as §1
The test system of another series is MX1. In words: Antiproliferative activity against human MX1 cells after 72 hrs by MTT assay. It counts as functional, cell-based. To be noted: MX1, 72 h. The method, boiled down: as §1

Activity calls are given as the source filed them. The calls are words filed in the database; no cut-off is given here.

With `O=C1SC(=Cc2c3ccccc3nc3ccccc23)C(=O)N1Cc1ccc(F)cc1` (mixture of isomers), the IC50 (in general, the point on the concentration scale where inhibition reaches its midpoint) is > 60.3 µM in the series on CCRF-CEM; 23 µM in the series on COLO 205; 9.3 µM in the series with OVCAR-8; 27.1 µM in the series with PC-3 [1]; > 60.3 µM in the series on K562; 5.6 µM in the series on HCT-8. Further, the half-maximal inhibitory concentration (IC50) in the series on HL-60 is > 60.3 µM; in the series with UACC-62, 9.5 µM; in the series with V79 [3], 32.7 µM; in the series with HCT-15 it was 58 µM; in the series on PBMC, > 60.3 µM; with MDA-MB-435 it was 14.1 µM. Moreover, the values for the 50% inhibitory concentration (IC50) in the series on SF-295 and with SW-620 were 5.6 µM and 31.3 µM, respectively. For the same compound, the result in the series with Nucleic Acid [2] and with Nucleic Acid [4] was Active. Besides, in series [5], the Activity result is “Non-toxic”. In addition, the “Ratio IC50” value in the series on V79 [6] was 5.9.
On to `Cc1c(C)c2c(c(C)c1O)CCC(C)(COc1ccc(/C=C3/SC(=O)NC3=O)cc1)O2` (stereo unspecified), for which the half-maximal inhibitory concentration (IC50) in the series on PC-3 [7] worked out at 20 µM; with LNCaP, 14 µM.
For the compound `Cc1ccc(CN2C(=O)S/C(=C\c3c4ccccc4nc4ccccc34)C2=O)cc1`, the half-maximal inhibitory concentration (IC50) in the series on CCRF-CEM is > 60.9 µM; with MDA-MB-231 it was > 60.9 µM; in the series on Hs-578T it was > 60.9 µM; in the series with COLO 205, 46.4 µM; in the series on OVCAR-8, 19.7 µM; in the series with PC-3 [1], 17.7 µM. The IC50 with K562 was > 60.9 µM; in the series on HCT-8 it was 7.4 µM; with HL-60, > 60.9 µM; with UACC-62 it was 21.1 µM; in the series with DU-145, > 60.9 µM; in the series with V79 [3], 28.5 µM. Also, the IC50 with HCT-15 was 29.2 µM; in the series on PBMC it was > 60.9 µM; in the series with MX1 it was > 60.9 µM; in the series with MDA-MB-435 it was 15.6 µM; with SF-295, 7.8 µM; in the series on SW-620, 26.8 µM. Besides, the outcome in the series with Nucleic Acid [2] and in the series on Nucleic Acid [4] was Active. The Activity result in [5] is “Non-toxic”. The “Ratio IC50” value in the series on V79 [6] was determined as 3.7.
For `CCOC(=O)/C(C#N)=C/c1c2ccccc2nc2ccccc12`, the results for the IC50 in the series with OVCAR-8, in the series on HL-60 and with SF-295 were 23.3 µM, 4.07 µM and 54.7 µM, respectively. Besides, the result with Nucleic Acid [2] and in the series with Nucleic Acid [4] was Active. Further, the Activity entry in [5] is “Non-toxic”.
On to `O=C1S/C(=C\c2c3ccccc3nc3ccccc23)C(=O)N1Cc1ccc(Cl)cc1`, for which the IC50 was > 58 µM with CCRF-CEM; > 58 µM in the series with MDA-MB-231; > 58 µM in the series with Hs-578T; 6.3 µM in the series on COLO 205; 5.7 µM in the series with OVCAR-8; 13 µM in the series with PC-3 [1]. Also, the half-maximal inhibitory concentration (IC50) is > 58 µM in the series on K562; 8.3 µM in the series with HCT-8; > 58 µM with HL-60; 29 µM with UACC-62; 9.5 µM in the series with DU-145; 17.9 µM in the series on V79 [3]. Further, the IC50 in the series with HCT-15 is 21.5 µM; with PBMC, > 58 µM; in the series with MX1 it was > 58 µM; with MDA-MB-435, 22.2 µM; in the series with SF-295, 5.8 µM; with SW-620, 20.1 µM. In addition, the outcome in the series on Nucleic Acid [2] and with Nucleic Acid [4] was Active. Also, the Activity result in [5] was “Non-toxic”. Also, the “Ratio IC50” value in the series with V79 [6] was 3.1.
As to `COc1cc(NS(C)(=O)=O)ccc1Nc1c2ccccc2nc2ccccc12` [AMSACRINE], the IC50 in the series on COLO 205 stood at 1.1 µM; in the series on OVCAR-8, 1.4 µM; in the series with PC-3 [1] it was 3.3 µM; in the series on HCT-8, 0.3 µM; with HL-60, 0.08 µM; with DU-145, 0.3 µM. The half-maximal inhibitory concentration (IC50) in the series on V79 [3] was 5.8 µM; in the series with HCT-15, 0.3 µM; in the series on PBMC it was 21.7 µM; with SF-295 it was 0.5 µM; with SW-620 it was 0.3 µM.
In the case of `O=C1SC(=Cc2c3ccccc3nc3ccccc23)C(=O)N1Cc1ccc(Br)cc1` (mixture of isomers), the IC50 in the series on CCRF-CEM was > 52.6 µM; in the series on COLO 205, > 52.6 µM; in the series on OVCAR-8 it was 37.2 µM; in the series with PC-3 [1] it was 8.6 µM; with K562, > 52.6 µM; in the series on HCT-8, 11.2 µM. In addition, the IC50 with HL-60 was > 52.6 µM; in the series with UACC-62 it was 50.7 µM; in the series with V79 [3], 22.6 µM; with HCT-15, 19.8 µM; in the series on PBMC it was > 52.6 µM; in the series on MDA-MB-435, 25.9 µM. Also, the IC50 turned out to be 7.2 µM in the series with SF-295 and 35.5 µM in the series on SW-620. The outcome with Nucleic Acid [2] and in the series on Nucleic Acid [4] was Active. Besides, in [5], the Activity result is “Non-toxic”. For the same compound, the “Ratio IC50” value in the series with V79 [6] is listed as 3.1.
Consider `Cc1c(C)c2c(c(C)c1O)CCC(C)(COc1ccc(CC3SC(=O)NC3=O)cc1)O2` (stereo unspecified) [TROGLITAZONE], for which the IC50 in the series with PC-3 [7] is 30 µM; in the series on LNCaP, 22 µM.
